Assay results as given in ChEMBL document CHEMBL4699512, “Synthesis of non-nucleoside anti-viral cyclopropylcarboxacyl hydrazones and initial anti-HSV-1 structure-activity relationship studies” (Bioorg Med Chem Lett, 2020).
The source made the active and inactive calls. No cut-off for these calls is given here.

What follows are compounds tested on Human alphaherpesvirus 1 (assay: Antiviral activity against recombinant EGFP/RFP expressing Herpes simplex virus 1 KOS infected in iPSC-neurons assessed as decrease in proportion of fluorescent cells compound added 2 hr post infection incubated for 48 hrs by flow cytometry analysis). Settings: Induced pluripotent stem cell-derived neuron.
Assay type: functional, organism-based
Outline: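 iPSC-derived neurons infected with recombinant HSV-1 derived from strain KOS, expressing EGFP from the early ICP0 promoter and monomeric RFP from the glycoprotein C promoter. Infection was scored as the proportion of fluorescent cells. Controls were uninfected cells, virus alone, and virus with acyclovir as positive control. The protocol follows the group's earlier procedure.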

Structure (SMILES) | Activity
O=C(N/N=C/c1ccccn1)C1CC1(c1ccc(OC(F)(F)F)cc1)c1ccc(OC(F)(F)F)cc1 (stereo unspecified) | Active
O=C(N/N=C/c1ccc[nH]1)C1CC1(c1ccc(OC(F)(F)F)cc1)c1ccc(OC(F)(F)F)cc1 (stereo unspecified) | Active
O=C(N/N=C/c1ccc[nH]1)C1CC1(c1ccccc1)c1ccccc1 (stereo unspecified) | Active
O=C(N/N=C/c1ccc([N+](=O)[O-])cc1)C1CC1(c1ccccc1)c1ccccc1 (stereo unspecified) | inactive
O=C(N/N=C/c1ccccn1)C1CC1(c1ccccc1)c1ccccc1 (stereo unspecified) | Active
Nc1nc2c(ncn2COCCO)c(=O)[nH]1 [ACYCLOVIR] | Active
O=C(N/N=C/c1c[nH]cn1)C1CC1(c1ccccc1)c1ccccc1 (stereo unspecified) | inactive
COc1cc(/C=N/NC(=O)C2CC2(c2ccccc2)c2ccccc2)ccc1O (stereo unspecified) | inactive
COc1cc(/C=N/NC(=O)C2CC2(c2ccccc2)c2ccccc2)cc(OC)c1OC (stereo unspecified) | Active
O=C(N/N=C/c1ccc(Br)cc1)C1CC1(c1ccccc1)c1ccccc1 (stereo unspecified) | inactive
O=C(N/N=C/c1ncc[nH]1)C1CC1(c1ccccc1)c1ccccc1 (stereo unspecified) | inactive
O=C(N/N=C/c1ccccc1Cl)C1CC1(c1ccccc1)c1ccccc1 (stereo unspecified) | Active
O=C(N/N=C/c1c[nH]c2ccccc12)C1CC1(c1ccccc1)c1ccccc1 (stereo unspecified) | Active
O=C(N/N=C/c1ccco1)C1CC1(c1ccccc1)c1ccccc1 (stereo unspecified) | Active
O=C(N/N=C/c1ccc2c(c1)OCO2)C1CC1(c1ccccc1)c1ccccc1 (stereo unspecified) | Active
CN(C)c1ccc(/C=N/NC(=O)C2CC2(c2ccccc2)c2ccccc2)cc1 (stereo unspecified) | inactive
O=C(N/N=C/c1ccc(Br)o1)C1CC1(c1ccccc1)c1ccccc1 (stereo unspecified) | inactive
O=C(N/N=C1/CCCc2ccccc21)C1CC1(c1ccccc1)c1ccccc1 (stereo unspecified) | inactive
O=C(N/N=C/c1cccs1)C1CC1(c1ccccc1)c1ccccc1 (stereo unspecified) | Active
O=C(N/N=C/C1CCCCC1)C1CC1(c1ccccc1)c1ccccc1 (stereo unspecified) | Active
O=C(N/N=C/c1cccnc1)C1CC1(c1ccccc1)c1ccccc1 (stereo unspecified) | inactive
O=C(N/N=C/c1ccc(F)cc1F)C1CC1(c1ccccc1)c1ccccc1 (stereo unspecified) | inactive

The compounds below were run on Human alphaherpesvirus 1 (assay: Potency index, ratio of acyclovir IC50 to compound IC50 for antiviral activity against HSV-1 infected in neuronal progenitor cells). Settings: not given.
Assay type: functional, Neuronal cell line

Structure (SMILES) | Ratio IC50
O=C(N/N=C/c1ccc[nH]1)C1CC1(c1ccc(OC(F)(F)F)cc1)c1ccc(OC(F)(F)F)cc1 (stereo unspecified) | 2

What follows are compounds tested on Neuronal cell line (assay: Cytotoxicity against human neuronal progenitor cells assessed as cell viability at 25 uM). Settings: not given.
Assay type: cell-based

Structure (SMILES) | Activity
O=C(N/N=C/c1ccc[nH]1)C1CC1(c1ccc(OC(F)(F)F)cc1)c1ccc(OC(F)(F)F)cc1 (stereo unspecified) | Non-Toxic

Each compound was assayed on Human alphaherpesvirus 1 (assay: Antiviral activity against Herpes simplex virus 1 infected in neuronal progenitor cells assessed as decrease in fluorescent cells). Settings: Human alphaherpesvirus 1, Neuronal cell line.
Assay type: functional, organism-based

IC50 [µM] | Structure (SMILES)
14.1 | O=C(N/N=C/c1ccc[nH]1)C1CC1(c1ccc(OC(F)(F)F)cc1)c1ccc(OC(F)(F)F)cc1 (stereo unspecified)
27.4 | Nc1nc2c(ncn2COCCO)c(=O)[nH]1 [ACYCLOVIR]
